Measurements from different studies.
Effect on: cell growth or viability

SMILES | cell line | assay | setting | IC50
Cc1[nH]c(/C=C2\C(=O)Nc3ccc(S(=O)(=O)N(C)c4cccc(Cl)c4)cc32)c(C)c1C(=O)N1CCN(C)CC1 | Rh41 |  | 72 h | 1.84 µM
O=C(Nc1ccc(C(F)(F)F)cc1)Nc1cccc(C(=O)Nc2ccc3[nH]nc(-c4ccccc4)c3c2)c1 | KM12 | ATP luminescence | 72 h | > 50 µM
O=C1Nc2ccc(Cl)cc2/C1=N/NC(=O)c1cc2ccccc2[nH]1 | ZR75 |  |  | 18 µM
O=C(Nc1cccc(Cl)c1)Nc1cccc(C(=O)Nc2ccc3[nH]ncc3c2)c1 | KM12 | ATP luminescence | 72 h | > 50 µM
[Fe+2].c1cc[cH-]c1.c1cc[cH-]c1 | BL2 | MTT | 48 h | > 100 µM
O=C(N/N=C1\C(=O)N(c2ccccc2)c2ccccc21)c1cc2ccccc2[nH]1 | ZR75 |  |  | 1.32 µM
COC(=O)/C=C/C=C/c1ccc2c(c1)OCO2 | COR-L23 | SRB |  | 95.6 µM
C[C@H]1[C@@H](O)O[C@@H]2O[C@@]3(C)CC[C@H]4[C@H](C)CC[C@@H]1[C@@]24OO3 | Hep3B | CCK-8 | 48 h | > 50 µM
O=C(Nc1ccc2[nH]ncc2c1)c1cccc(NC(=S)Nc2ccc(C(F)(F)F)cc2)c1 | KM12 | ATP luminescence | 72 h | 23.1 µM
O=C(/C=C/C=C/c1ccc2c(c1)OCO2)N1CCCCC1 | COR-L23 | SRB |  | 74.8 µM
O=C1NCCc2[nH]c(-c3ccncc3)cc21 | SR |  |  | 0.286 µM
O=C(O)CCCc1ccccc1 | PSN1 | MTT | 72 h | > 50 µM
O=C(Nc1cccc(C(=O)Nc2ccc3[nH]ncc3c2)c1)Nc1ccccc1C(F)(F)F | KM12 | ATP luminescence | 72 h | 43.7 µM
CN1C(=O)/C(=N\NC(=O)c2cc3ccccc3[nH]2)c2cc(Cl)ccc21 | ZR75 |  |  | 0.84 µM
CC(C)C[C@H](NC(=O)[C@H](Cc1ccccc1)NC(=O)c1cnccn1)B(O)O | CAKI-2 | ATP luminescence |  | 0.024 µM
O=C(Nc1ccc(Br)cc1)Nc1cccc(C(=O)Nc2ccc3[nH]ncc3c2)c1 | KM12 | ATP luminescence | 72 h | > 50 µM

SMILES | cell line | assay | setting | IC50
CCCCC(C(=O)COc1c(F)c(F)cc(F)c1F)n1cc([C@@](C)(NCc2ccc3ncccc3c2)C2CCC2)nn1 (stereo partly shown) | BESM |  | 72 h | > 10 µM
O=C(Nc1cccc(C(=O)Nc2ccc3[nH]ncc3c2)c1)Nc1ccccc1Cl | KM12 | ATP luminescence | 72 h | > 50 µM
CCC(C(=O)COc1c(F)c(F)cc(F)c1F)n1cc([C@@](C)(NCc2ccc3ncccc3c2)C2CCC2)nn1 (mixture of isomers) | BESM |  | 72 h | > 10 µM
C[C@@H](Oc1cc(-c2cnn(C3CCNCC3)c2)cnc1N)c1c(Cl)ccc(F)c1Cl | Rh41 |  | 72 h | 0.45 µM
COc1cc(Nc2nccc(-c3cnn4nc(OC)ccc34)n2)cc(C(F)(F)F)c1 | CAKI-2 | ATP luminescence |  | 0.2 µM
COc1ccc2c(c1)/C(=N/NC(=O)c1cc3ccccc3[nH]1)C(=O)N2C | ZR75 |  |  | 1.48 µM
CC(=O)Oc1ccc2c(c1)C(C)=CC(C)(C)N2Cc1ccccc1 | Hep3B | MTT | 72 h | 8 µM
CCCCC(C(=O)COc1c(F)c(F)cc(F)c1F)n1cc([C@](C)(CC(C)C)NCc2ccc3ncccc3c2)nn1 (stereo partly shown) | BESM |  | 72 h | > 10 µM
CN1CCN(Cc2ccc(Nc3ncc(Cl)c(Nc4ccccc4S(=O)(=O)N(C)C)n3)cc2)CC1 | PSN1 |  |  | 0.006 µM
O=C(Nc1cccc(C(=O)Nc2ccc3[nH]ncc3c2)c1)Nc1cccc(C(F)(F)F)c1 | KM12 | ATP luminescence | 72 h | 39.5 µM
COc1cc(N2CCC(N3CCN(C)CC3)CC2)ccc1Nc1ncc(Cl)c(Nc2ccccc2S(=O)(=O)C(C)C)n1 | Rh41 |  | 72 h | 0.07 µM
FC(F)(F)c1ccc(C(c2c[nH]c3ccccc23)c2c[nH]c3ccccc23)cc1 | PPC-1 | ATP luminescence | 22 h | 17.6 µM
CCCCC(C(=O)COc1c(F)c(F)cc(F)c1F)n1cc([C@@](C)(NCc2ccc3ncccc3c2)C(C)C)nn1 (stereo partly shown) | BESM |  | 72 h | > 10 µM
CN1C(=O)/C(=N\NC(=O)c2cc3ccccc3[nH]2)c2ccccc21 | ZR75 |  |  | 1.53 µM
O=C(Nc1ccc(I)cc1)Nc1cccc(C(=O)Nc2ccc3[nH]ncc3c2)c1 | KM12 | ATP luminescence | 72 h | > 50 µM
